# Activity calls are given as the source filed them. No cut-off for these calls is given here.
# What was measured:
# [1] = target: T1, Scaffold protein ILK (Homo sapiens) (UniProt Q13418); test: Inhibition of ILK in human MDA-MB-231 cells assessed as decrease in GSK3-beta phosphorylation by Western blot analysis; type: cell-based
# T1 sequence (whole entry): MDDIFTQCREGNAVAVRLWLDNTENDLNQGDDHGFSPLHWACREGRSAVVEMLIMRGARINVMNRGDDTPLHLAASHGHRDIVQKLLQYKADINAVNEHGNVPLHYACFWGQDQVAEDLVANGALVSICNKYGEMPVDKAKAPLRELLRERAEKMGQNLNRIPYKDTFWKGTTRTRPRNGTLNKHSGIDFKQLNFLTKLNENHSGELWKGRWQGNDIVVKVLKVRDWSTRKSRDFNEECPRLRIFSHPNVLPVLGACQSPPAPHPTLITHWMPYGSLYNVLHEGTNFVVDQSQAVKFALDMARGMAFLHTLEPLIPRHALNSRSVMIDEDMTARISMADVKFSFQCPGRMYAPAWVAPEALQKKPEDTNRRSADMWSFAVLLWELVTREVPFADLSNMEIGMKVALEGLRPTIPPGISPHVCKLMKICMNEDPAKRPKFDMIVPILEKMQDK
# In short: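 PC-3 and MDA-MB-231 cells exposed 24 h in 5% FBS medium across a concentration series. Phospho-GSK3β (Ser9) and phospho-MLC (Thr18/Ser19) detected by immunoblot: SDS lysis, primary 1:1000 at 4°C for 2 h, HRP secondary, ECL. Representative of three experiments.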
# [2] = tested on: PC-3; test: Reduction in EGFR concentration in human PC3 cells after 24 hrs by Western blot analysis; type: functional, cell-based
# In short: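 PC-3 versus stable PC-3/CA-ILK, or SKBR3 versus transient SKBR3/CA-ILK (electroporation, used 48 h after), treated 24 h in 5% FBS medium; immunoblotting with ECL; representative of three experiments.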
# [3] = target: Proto-oncogene tyrosine-protein kinase Src (Homo sapiens) (UniProt P12931); test: Inhibition of cSRC at 5 uM assessed as remaining activity
# Sequence of Proto-oncogene tyrosine-protein kinase Src (Homo sapiens) (P12931 2-536 limits assumed): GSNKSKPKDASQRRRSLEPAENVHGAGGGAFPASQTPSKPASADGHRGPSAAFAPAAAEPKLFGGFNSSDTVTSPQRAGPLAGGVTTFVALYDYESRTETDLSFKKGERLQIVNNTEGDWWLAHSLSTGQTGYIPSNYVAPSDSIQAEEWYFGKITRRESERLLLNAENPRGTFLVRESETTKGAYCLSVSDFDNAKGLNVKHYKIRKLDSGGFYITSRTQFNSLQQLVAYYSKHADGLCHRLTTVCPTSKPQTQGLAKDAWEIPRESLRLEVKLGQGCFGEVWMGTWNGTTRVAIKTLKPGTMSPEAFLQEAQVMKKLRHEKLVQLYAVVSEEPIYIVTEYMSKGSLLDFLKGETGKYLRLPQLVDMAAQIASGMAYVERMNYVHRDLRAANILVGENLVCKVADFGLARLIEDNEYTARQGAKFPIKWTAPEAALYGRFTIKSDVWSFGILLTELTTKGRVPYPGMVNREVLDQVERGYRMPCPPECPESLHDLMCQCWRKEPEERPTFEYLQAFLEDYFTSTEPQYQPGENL
# [4] = target: Serine/threonine-protein kinase mTOR (Homo sapiens) (UniProt P42345); test: Inhibition of mTOR at 5 uM assessed as remaining activity
# [5] = tested on: PC-3; test: Induction of apoptosis in human PC3 cells assessed as early apoptotic cells at 4 uM by annexin V/PI staining (reference value: 5.6%); type: functional
smiles,measurement,setting,value
CNC(=O)CCc1cc(-c2ccc(-c3ccc(C(F)(F)F)cc3)cc2)n(-c2ccc(N3CCNCC3)cc2)n1,inhibition,[1],Active
same,Activity,[2],Dose-dependent effect
same,Activity,[3],91%
same,Activity,[4],122%
same,Activity,[5],25.2%
